Reference: ChEMBL document CHEMBL5653630, “Activation of the p53-MDM4 regulatory axis defines the anti-tumour response to PRMT5 inhibition through its role in regulating cellular splicing” (Sci Rep, 2018)
One block for each compound: values may come before it. The source made the active and inactive calls. The rule behind the calls is not given here.

What was measured:
[1] = tested on: MDA-MB-468; test: Induction of cell cycle arrest in human MDA-MB-468 cells assessed as increase in 4n cell population measured upto 5000 nM measured for 7 to 10 days by propidium iodide staining based flow cytometric analysis; format: functional; details: time 7-10 day
[2] = tested on: Z-138; test: In vivo inhibition of PRMT5 in human Z138 cells xenografted in mouse assessed as increase in PHLDA3 expression at 100 mg/kg, po BID measured for 7 days; format: functional, organism-based; details: time 7.0 day
[3] = tested on: Ramos; test: Antiproliferative activity against human Ramos cells assessed as cell growth inhibition incubated for 10 days; format: functional; details: 240 h, time 10 day
[4] = tested on: JEG-3; test: Antiproliferative activity against human JEG-3 cells assessed as cell growth inhibition incubated for 10 days; format: functional; details: JEG-3, 240 h, time 10 day
Summary of the method: (§1)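 Eurofins-panel 10-day assay in 384-well plates. Cells grown in RPMI-1640 with 10% FBS, 2 mM L-alanyl-L-glutamine and 1mM Na pyruvate, or a special medium, at 37°C in 5% CO₂. Compound added 24 h after seeding, 10-point 3.16-fold series in 0.1% DMSO. Medium replaced and compound re-dosed at 168 h. Nuclei fixed and stained after 240 h, then imaged to give a relative cell count. gIC50 is the concentration giving growth midway between untreated and time-zero counts, from a 4-parameter fit.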

[5] = tested on: MEG-01; test: Antiproliferative activity against human MEG-01 cells assessed as cell growth inhibition incubated for 10 days; format: functional; details: MEG-01, 240 h, time 10 day
[6] = tested on: COLO 201; test: Antiproliferative activity against human COLO201 cells assessed as cell growth inhibition incubated for 10 days; format: functional; details: COLO 201, 240 h, time 10 day
Summary of the method: (§2)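 Cells kept in RPMI-1640 with 10% FBS, 2 mM L-alanyl-L-glutamine and 1 mM Na pyruvate (or a special medium) at 37°C, 5% CO2. Compound added 24 h after seeding, 10 concentrations in 3.16-fold dilution, 0.1% DMSO final. Medium replaced and cells re-dosed at 168 h; 240 h incubation. Nuclei fixed, dye-stained and imaged. gIC50 = growth midway between untreated and time-zero cell counts, from a 4-parameter fit.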

[7] = Antiproliferative activity against human RKOAS451 cells assessed as cell growth inhibition incubated for 10 days; format: functional; details: RKOAS451, 240 h, time 10 day
[8] = tested on: RKO; test: Antiproliferative activity against human RKO cells assessed as cell growth inhibition incubated for 10 days; format: functional; details: 240 h, time 10 day
[9] = tested on: SW48; test: Antiproliferative activity against human SW48 cells assessed as cell growth inhibition incubated for 10 days; format: functional; details: SW48, 240 h, time 10 day
[10] = tested on: LS-1034; test: Antiproliferative activity against human LS1034 cells assessed as cell growth inhibition incubated for 10 days; format: functional; details: LS-1034, 240 h, time 10 day
[11] = tested on: SW1417; test: Antiproliferative activity against human SW1417 cells assessed as cell growth inhibition incubated for 10 days; format: functional; details: SW1417, 240 h, time 10 day
[12] = tested on: KATO III stomach cancer cell line; test: Antiproliferative activity against human KATO III stomach cancer cell line assessed as cell growth inhibition incubated for 10 days; format: functional; details: 240 h, time 10 day; summary of the method: as §1
[13] = tested on: SW1783; test: Antiproliferative activity against human SW1783 cells assessed as cell growth inhibition incubated for 10 days; format: functional; details: SW1783, 240 h, time 10 day
[14] = tested on: U138-MG; test: Antiproliferative activity against human U138-MG cells assessed as cell growth inhibition incubated for 10 days; format: functional; details: 240 h, time 10 day
[15] = tested on: L-428; test: Antiproliferative activity against human L-428 cells assessed as cell growth inhibition incubated for 10 days; format: functional; details: L-428, 240 h, time 10 day
[16] = tested on: HepG2; test: Antiproliferative activity against human HepG2 cells assessed as cell growth inhibition incubated for 10 days; format: functional; details: HepG2, 240 h, time 10 day
Summary of the method: (§3)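 Outsourced panel run in 384-well plates. Cells were grown in RPMI-1640/10% FBS or a special medium at 37°C, 5% CO2. Compound was added 24 h after seeding as a 10-point, 3.16-fold series in 0.1% DMSO. Medium was refreshed and cells re-dosed at 168 h, with a time-zero plate kept. At 240 h cells were fixed, nuclei stained and imaged. gIC50 is growth midway between untreated and time zero, from a 4-parameter fit.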

[17] = tested on: HLE; test: Antiproliferative activity against human HLE cells assessed as cell growth inhibition incubated for 10 days; format: functional; details: 240 h, time 10 day; summary of the method: as §3
[18] = tested on: MeWo; test: Antiproliferative activity against human MeWo cells assessed as cell growth inhibition incubated for 10 days; format: functional; details: 240 h, time 10 day
[19] = tested on: A101D; test: Antiproliferative activity against human A101D cells assessed as cell growth inhibition incubated for 10 days; format: functional; details: 240 h, time 10 day; summary of the method: as §2
[20] = tested on: A-375; test: Antiproliferative activity against human A-375 cells assessed as cell growth inhibition incubated for 10 days; format: functional; details: A-375, 240 h, time 10 day; summary of the method: as §2
[21] = tested on: Malme-3M; test: Antiproliferative activity against human Malme-3M cells assessed as cell growth inhibition incubated for 10 days; format: functional; details: 240 h, time 10 day
[22] = tested on: SK-N-DZ; test: Antiproliferative activity against human SK-N-DZ cells assessed as cell growth inhibition incubated for 10 days; format: functional; details: 240 h, time 10 day
[23] = tested on: NCI-H292; test: Antiproliferative activity against human NCI-H292 cells assessed as cell growth inhibition incubated for 10 days; format: functional; details: NCI-H292, 240 h, time 10 day
[24] = tested on: SW900; test: Antiproliferative activity against human SW900 cells assessed as cell growth inhibition incubated for 10 days; format: functional; details: SW900, 240 h, time 10 day
[25] = tested on: Calu-1; test: Antiproliferative activity against human Calu-1 cells assessed as cell growth inhibition incubated for 10 days; format: functional; details: Calu-1, 240 h, time 10 day; summary of the method: as §3
[26] = tested on: NCI-H520; test: Antiproliferative activity against human NCI-H520 cells assessed as cell growth inhibition incubated for 10 days; format: functional; details: NCI-H520, 240 h, time 10 day
[27] = tested on: ES-2; test: Antiproliferative activity against human ES2 cells assessed as cell growth inhibition incubated for 10 days; format: functional; details: ES-2, 240 h, time 10 day; summary of the method: as §3
[28] = tested on: SU.86.86; test: Antiproliferative activity against human SU-86-86 cells assessed as cell growth inhibition incubated for 10 days; format: functional; details: SU.86.86, 240 h, time 10 day
[29] = tested on: A204; test: Antiproliferative activity against human A204 cells assessed as cell growth inhibition incubated for 10 days; format: functional; details: A204, 240 h, time 10 day; summary of the method: as §2
[30] = tested on: SJSA-1; test: Antiproliferative activity against human SJSA-1 cells assessed as cell growth inhibition incubated for 10 days; format: functional; details: SJSA-1, 240 h, time 10 day
[31] = tested on: A673; test: Antiproliferative activity against human A673 cells assessed as cell growth inhibition incubated for 10 days; format: functional; details: A673, 240 h, time 10 day; summary of the method: as §2
[32] = tested on: HT-1080; test: Antiproliferative activity against human HT-1080 cells assessed as cell growth inhibition incubated for 10 days; format: functional; details: HT-1080, 240 h, time 10 day; summary of the method: as §3
[33] = tested on: SW684; test: Antiproliferative activity against human SW684 cells assessed as cell growth inhibition incubated for 10 days; format: functional; details: SW684, 240 h, time 10 day
[34] = tested on: NCI-H69; test: Antiproliferative activity against human NCI-H69 cells assessed as cell growth inhibition incubated for 10 days; format: functional; details: NCI-H69, 240 h, time 10 day
[35] = tested on: CAL-62; test: Antiproliferative activity against human CAL-62 cells assessed as cell growth inhibition incubated for 10 days; format: functional; details: CAL-62, 240 h, time 10 day; summary of the method: as §2

Compound: CC(=O)N1CCC(Nc2cc(C(=O)NC[C@H](O)CN3CCc4ccccc4C3)ncn2)CC1 [PEMRAMETOSTAT]
Activity [1]: Active
inhibition [2]: Active

GI50 [3]: 0.546 µM
GI50 [6]: 0.0496 µM
GI50 [9]: 10 µM
GI50 [11]: 0.773 µM
GI50 [12]: 0.0167 µM
GI50 [13]: 0.389 µM
GI50 [16]: 0.214 µM
GI50 [20]: 0.0796 µM
GI50 [22]: 0.257 µM
GI50 [23]: 0.166 µM
GI50 [24]: 3.25 µM
GI50 [25]: 3.05 µM
GI50 [26]: 0.0156 µM
GI50 [30]: 0.773 µM
GI50 [32]: 0.0535 µM
GI50 [33]: 1.17 µM
GI50 [34]: 0.144 µM
Compound: O=C(NC[C@H](O)CN1CCc2ccccc2C1)c1ccnc(NC2CCC2)c1
GI50 [4]: 0.216 µM
GI50 [5]: 10 µM
GI50 [7]: 0.113 µM
GI50 [8]: 0.772 µM
GI50 [10]: 0.172 µM
GI50 [14]: 0.0433 µM
GI50 [15]: 0.33 µM
GI50 [17]: 0.174 µM
GI50 [18]: 0.249 µM
GI50 [19]: 0.19 µM
GI50 [21]: 0.265 µM
GI50 [27]: 0.106 µM
GI50 [28]: 0.934 µM
GI50 [29]: 0.223 µM
GI50 [31]: 0.119 µM
GI50 [35]: 0.253 µM
